The source of these data is article PMC3585837 (Drugs in R&D, 2012).

Entries after “also recorded” stand apart in the source; their conditions may differ. Read-outs that look alike come from different tables or passages of the source.

The test system of data set [1] is dopamine-β-hydroxylase (DβH). The following applies: cited from earlier work.
For data set [2] the following is noted: first- and second-generation DβH inhibitors; cited from earlier work.
The conditions of data set [3]: cited from earlier work.
For data set [4] the following is noted: cited from earlier work. This is another data set of the same source.
The conditions of data set [5]: rat; cited from earlier work.
Data set [6] concerns dopamine-β-hydroxylase (DβH). The following applies: cited from earlier work. The source holds these as a separate data set.
The conditions of data set [7]: cited from earlier work; for Increase of the extent of systemic exposure with dose / Linearity of pharmacokinetics: once-daily 25-600 mg for 10 days.
The format of data set [8] is in vivo, human. Conditions: for AUClast test/reference geometric means ratio (GMR) / AUC∞ test/reference geometric means ratio (GMR) / Cmax test/reference geometric means ratio (GMR): fed (test) vs fasting (reference), n = 12.
A further data set has as its system dogs. Conditions: cited from earlier work.
In data set [9] the test system is male cardiomyopathic hamsters (Bio TO-2 dilated strain). The following applies: male cardiomyopathic hamsters (Bio TO-2 dilated strain) with advanced congestive heart failure; cited from earlier work.
The test system of a further data set is Cynomolgus monkeys. The following applies: cited from earlier work.
The next data set relates to rats. The following applies: cited from earlier work.
Data set [10] in a line: Tolerability in the food-effect study. The data set is classed as in vivo, human. In short, it runs like this:
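Randomized two-period crossover in 12 healthy men (18–45 y, BMI 19–28 kg/m2). Each received a single 200 mg oral dose (four 50 mg capsules, 240 mL water) after a high-fat, high-calorie breakfast or a 10 h fast; washout ≥14 days; confined until 72 h post-dose. Adverse events monitored throughout, recording onset, offset, severity, relatedness, action and outcome. Vital signs, physical examination, hematology and biochemistry at each admission.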

The conditions of data set [11]: 200 mg single dose, fasting condition; cited from earlier work.
Data set [12] deals with normotensive Wistar-Kyotos rats. Conditions: cited from earlier work.
In the next data set the test system is mice. The following applies: cited from earlier work.
Data set [13] concerns dopamine or noradrenaline levels in the brain. The following applies: in contrast to peripheral tissues; cited from earlier work.
The subject of data set [14] is spontaneously hypertensive rats. The following applies: cited from earlier work.
Setting [15] is: first- and second-generation DβH inhibitors.
Where [16] appears, read: 90% CI of GMR against the acceptance interval (80, 125).

Regarding `CCCCc1ccc(C(=O)O)nc1` [fusaric acid], in [1] (setting [15]), the “Potency as DβH inhibitor” value is “low potency” and the “Selectivity for DβH” value was “poor selectivity”. Besides, the Side effects entry in [2] was “toxic side effects”.
Turning to `CCN(CC)C(=S)SSC(=S)N(CC)CC` [disulfiram], in data set [1] (setting [15]), the “Potency as DβH inhibitor” value is “low potency” and the “Selectivity for DβH” value is given as “poor selectivity”. In [2], the Side effects result is “toxic side effects”.
In the case of `NCc1c[nH]c(=S)n1[C@H]1CCc2c(F)cc(F)cc2C1` [nepicastat], the “Crossing of the blood-brain barrier” value in [3] is on record as “cross the blood-brain barrier”. In addition, the “Potency as DβH inhibitor” value in [1] (third-generation DβH inhibitor, compared with first and second generation) is “much greater potency”.
As for `CCN(CC)C(=S)S` [diethyldithiocarbamate], in data set [1] (setting [15]), the “Potency as DβH inhibitor” value is recorded as “low potency” and the “Selectivity for DβH” value is on record as “poor selectivity”. Further, in [2], the Side effects result is given as “toxic side effects”.
On to `CC(=O)NCCc1c[nH]c(=S)n1[C@H]1COc2c(F)cc(F)cc2C1` [BIA 5-961], for which the “AUC in NAT2 rapid acetylators compared with poor acetylators” value in data set [4] was “markedly higher”. The “Occurrence as metabolite of etamicastat” value in data set [5] is listed as “major metabolic pathway”. The “Activity of the metabolite” value in data set [6] is “inactive”. Also, in data set [7], the “Increase of the extent of systemic exposure with dose” value is “approximately dose-proportional” and the Linearity of pharmacokinetics result is given as “linear pharmacokinetics”. For the same compound, the “Effect of food on AUC∞, AUClast and Cmax (systemic exposure) of the metabolite” value in data set [8] (etamicastat 200 mg administered in the presence of food vs fasting) was “significant decrease; also recorded: decreased”. Further, in [8] (single oral etamicastat 200 mg), the “AUClast test/reference geometric means ratio (GMR)” value turned out to be 79.41%, the “AUC∞ test/reference geometric means ratio (GMR)” value worked out at 83.47% and the “Cmax test/reference geometric means ratio (GMR)” value is reported as 62.42%.
Consider `Cl.NCCc1c[nH]c(=S)n1[C@H]1COc2c(F)cc(F)cc2C1` [etamicastat, (R)-5-(2-aminoethyl)-1-(6,8-difluorochroman-3-yl)-1,3-dihydroimidazole-2-thione hydrochloride], for which, in data set [4], the “Effect of NAT1 phenotype on pharmacokinetics” value is “no relevant effect”. Also, the “No observed adverse effect level” value in the data set with dogs is recorded as 5 mg/kg/day. The Survival rates result in data set [9] is “increased survival rates”. In addition, the “No observed adverse effect level” value in the data set on Cynomolgus monkeys was 20 mg/kg/day. Besides, the “No observed adverse effect level” value in the data set on rats is on record as 30 mg/kg/day. Also, in [10] (both periods), the “Intensity of TEAEs” value is given as “mild to moderate” and the “Serious adverse events or discontinuations due to adverse events” value was “no serious adverse events or discontinuations due to adverse events”. For the same compound, the “Total number of treatment-emergent adverse events” value in [10] (both periods, single oral etamicastat 200 mg) was “six”. The “Abnormalities in vital signs, ECG or laboratory safety tests” value in data set [10] (during the study) is recorded as “no clinically significant abnormality; also recorded: No clinically relevant abnormalities”. Also, the “Number of TEAEs” value in data set [10] (fed period (abdominal pain, asthenia, headache, intercostal pain)) is reported as “four”. Further, in data set [10] (of 12 subjects, single oral etamicastat 200 mg, both periods), the “Proportion of subjects reporting treatment-emergent adverse events” value stood at 33.3%. For the same compound, in data set [10] (single oral 200 mg, fasting and fed periods, healthy male subjects), the Overall tolerability result is “well tolerated”. In addition, in data set [11], the “AUClast, arithmetic mean” value is 2026 ng·h/mL; the “AUC∞, arithmetic mean” value was 2230 ng·h/mL; the “Cmax, arithmetic mean” value is 202 ng/mL; the “t1/2, arithmetic mean” value is 19.8 h. Moreover, the Heart rate entry in data set [12] (Wistar-Kyotos rats) is recorded as “did not affect”. In data set [12] (normotensive Wistar-Kyotos rats), the “Systolic and diastolic blood pressure” value is listed as “no changes”. In addition, the “No observed adverse effect level” value in the data set on mice is 30 mg/kg/day. Further, the “Effect on dopamine or noradrenaline levels in the brain” value in data set [13] is “does not affect”. Also, in data set [7], the “Increase of the extent of systemic exposure with dose” value is “approximately dose-proportional” and the Linearity of pharmacokinetics entry is on record as “linear pharmacokinetics”. For the same compound, in [7] (once-daily dosing), the “Etamicastat dose recovered in urine in the form of etamicastat and BIA 5-961” value was “Approximately 40%”; the “Time to attain steady-state plasma concentrations” value was “up to 9 days”. The Tolerability entry in data set [7] (orally, doses up to 600mg once daily for 10 days, male healthy volunteers) was “appears to be well tolerated”. Besides, in data set [14], the Heart rate result is recorded as “did not affect”; the “Systolic and diastolic blood pressure” value is “reduced”. Also, in data set [8] (setting [16]), the “Bioequivalence fed vs fasting for Cmax” value is reported as “did not fit the claim of bioequivalence; also recorded: does not fit the claim of bioequivalence”; the “Bioequivalence fed vs fasting for extent of exposure (AUClast and AUC∞)” value is reported as “fulfilled the claim of bioequivalence; also recorded: remained within the acceptance interval; also recorded: remained unchanged”. In data set [8] (single oral etamicastat 200 mg), the “AUClast test/reference geometric means ratio (GMR)” value is 93.59%, the “AUC∞ test/reference geometric means ratio (GMR)” value worked out at 96.47% and the “Cmax test/reference geometric means ratio (GMR)” value worked out at 72.27%. For the same compound, the “Effect of food on tmax” value in data set [8] (fed vs fasting, Wilcoxon signed rank test) is on record as “prolonged; also recorded: significantly delayed; also recorded: significantly increased”. For the same compound, the “Decrease of Cmax as a result of food intake” value in [8] (fed vs fasting, single oral etamicastat 200 mg) is listed as 28%.
